Data on twelve compounds can be found in ChEMBL document CHEMBL3351677, “Design and synthesis of azaisoflavone analogs as phytoestrogen mimetics” (Eur J Med Chem, 2014).

The subject of one assay is CV-1. Nature of the assay: Selectivity ratio of maximum activation of human ERbeta expressed in CV1 cells to maximum activation of human ERalpha expressed in CV1 cells. It counts as cell-based. The essentials:
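CV-1 cells held in phenol red-free DMEM with 5% stripped FBS for 3 days, seeded at 1.5 × 10⁵ cells/well. Next day they were co-transfected for 6 h with 30 ng hERα or hERβ plus 100 ng ERE-luciferase, with a β-galactosidase vector for normalization. Treated 24 h, then luciferase read, β-gal absorbance at 410 nm. Each subtype's activation expressed relative to maximum with 20 nM E2; at least three experiments.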

The species named for another assay is Homo sapiens. As to the kind of experiment: Selectivity ratio of maximum inhibition of recombinant human ERbeta to maximum inhibition of recombinant human ERalpha by competitive binding assay. The essentials:
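Competitive binding with [³H]-E2 (1 nM) for ERα and ERβ. Bound and free ligand separated by centrifugation at 12,000 × g for 2 min; supernatant radioactivity counted by liquid scintillation. Bound [³H]-E2 expressed relative to maximum receptor-bound ligand (10⁻⁷ M E2), versus 0.1% DMSO control; at least three separate experiments.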

Assay [1] concerns MCF7. As to the kind of experiment: Stimulation of growth in human MCF7 cells at 5 to 20 uM after 4 days by MTT assay. It counts as functional, cell-based. In short, it runs like this:
(§1)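 MCF-7 cells kept in DMEM with 10% FBS, then held 3 days in phenol red-free DMEM with 5% charcoal-dextran stripped FBS. Seeded at 1.5 × 10³ cells/well for 24 h, then treated with samples for 4 days; 0.1 nM E2 and 100 nM ICI served as controls. MTT (5 mg/mL in PBS) was added for 2 h, formazan dissolved in DMSO and absorbance read. Three independent experiments, mean ± SD, Dunnett test.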
(Tetrazolium assays rely on reduction of a dye to a coloured formazan, in cell work by metabolically active cells.)

Assay [2] has as its system MCF7. As to the kind of experiment: Growth inhibition in human MCF7 cells at 50 to 100 uM after 4 days by MTT assay. It counts as functional, cell-based. The essentials: as §1
For assay [3], the system named is MCF7. Nature of the assay: Stimulation of growth in human MCF7 cells at 0.1 to 20 uM after 4 days by MTT assay. It is filed as functional, cell-based. In short, it runs like this: as §1
In assay [4] the test system is MCF7. As to the kind of experiment: Growth inhibition in human MCF7 cells at 20 to 100 uM after 4 days by MTT assay. It is filed as functional, cell-based. The essentials: as §1
Assay [5] has as its system MCF7. As to the kind of experiment: Growth inhibition in human MCF7 cells at 5 to 100 uM after 4 days by MTT assay. It counts as functional, cell-based. In short, it runs like this: as §1

Activity calls are given as the source filed them. The calls are words filed in the database; no cut-off is given here.

For `O=c1c(-c2ccc(O)cc2)c[nH]c2cc(O)cc(O)c12`, the figures for the Selectivity ratio in the assay on CV-1 and in the assay listed under Homo sapiens were 2.9 and 12, respectively. The outcome in the assay with MCF7 [1] was Active. Also, in the assay on MCF7 [2], the “growth inhibition (GI)” value is “Active”.

`CCCn1cc(-c2ccc(O)cc2)c(=O)c2ccc(O)cc21`: the Selectivity ratio with CV-1 worked out at 1.6. The outcome with MCF7 [1] was Active. Besides, in the assay with MCF7 [2], the “growth inhibition (GI)” value was “Active”.

`O=c1c(-c2ccc(O)cc2)coc2cc(O)cc(O)c12`: in the assay with MCF7 [3], the outcome was Active. Moreover, the “growth inhibition (GI)” value in the assay on MCF7 [4] was “Active”.

Take `Cn1cc(-c2ccc(O)cc2)c(=O)c2ccc(O)cc21`: the Selectivity ratio in the assay on CV-1 was determined as 6.4.

As for `CC(C)CCn1cc(-c2ccc(O)cc2)c(=O)c2ccc(O)cc21`, the Selectivity ratio in the assay on CV-1 was 3.4. Moreover, the “growth inhibition (GI)” value with MCF7 [5] was “Active”.

Consider `CCn1cc(-c2ccc(O)cc2)c(=O)c2c(O)cc(O)cc21`, for which the results for the Selectivity ratio in the assay with CV-1 and in the assay listed under Homo sapiens were 0.8 and 1.6, respectively. Moreover, in the assay on MCF7 [1], the outcome was Active. In the assay with MCF7 [2], the “growth inhibition (GI)” value was “Active”.

As to `Cn1cc(-c2ccc(O)cc2)c(=O)c2c(O)cc(O)cc21`, the Selectivity ratio stood at 1.3 with CV-1 and 2.6 in the assay filed under Homo sapiens. Further, in the assay on MCF7 [1], the result was Active. Also, in the assay with MCF7 [2], the “growth inhibition (GI)” value was “Active”.

As to `O=c1c(-c2ccc(O)cc2)cn(Cc2ccccc2)c2cc(O)ccc12`, the Selectivity ratio with CV-1 stood at 1. Also, the “growth inhibition (GI)” value in the assay with MCF7 [5] is “Active”.

For `CCn1cc(-c2ccc(O)cc2)c(=O)c2ccc(O)cc21`, in the assay on CV-1, the Selectivity ratio worked out at 2.9. In the assay with MCF7 [1], the result was Active. Moreover, the “growth inhibition (GI)” value in the assay with MCF7 [2] is “Active”.

On to `O=c1c(-c2ccc(O)cc2)c[nH]c2cc(O)ccc12`, for which the Selectivity ratio in the assay on CV-1 stood at 1.3.

With `CCCn1cc(-c2ccc(O)cc2)c(=O)c2ccccc21`, in the assay on CV-1, the Selectivity ratio amounted to 0.5. Also, the outcome in the assay with MCF7 [1] was Active. Also, the “growth inhibition (GI)” value in the assay on MCF7 [2] is “Active”.

As for `CCCn1cc(-c2ccc(O)cc2)c(=O)c2c(O)cc(O)cc21`, the values for the Selectivity ratio with CV-1 and in the assay listed under Homo sapiens were 0.3 and 1.4, respectively. Moreover, the “growth inhibition (GI)” value in the assay with MCF7 [5] was “Active”.
